Assay outcomes from PubChem.
S1P4 agonist – activates the human S1P4 receptor. O95977. S1P4-expressing cell line, agonist reporter assay. activation, % at 4.98 µM. actives 0.35% (n = 220,000). AID 1509; in the data active = activation above about 11%;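 also: 0% = DMSO vehicle and 100% = reference agonist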
TNAP inh hi DEA – blocks human TNAP under high phosphate acceptor concentration | P05186 | purified TNAP, CDP-star luminescence, 1 M DEA | inhibition, % at 20 µM | actives 0.03% (n = 200,000) | AID 1135;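 active = over 50% inhibition of tissue-nonspecific alkaline phosphatase at 20 µM in the single-dose screen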;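 also: plate controls were DMSO wells for no effect and EDTA-quenched wells as full inhibition for full effect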
TNAP act hi DEA – increases human TNAP activity under high phosphate acceptor concentration | activation factor at 20 µM | P05186 | AID 1136 | purified TNAP, CDP-star luminescence, 1 M DEA, 30 min; stronger effect = higher value; 0 = EDTA background, 1 = DMSO-only activity | 200,000 tested, under 10 active;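 active = activation factor at least 2 at 20 µM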
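Test system – human TNAP · Doses – 20 µM single point · Incubation – 30 min, room temperature · Signal – luminescent substrate turnover signal · Read-out basis – activation factor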
S1P3 antagonist – blocks the human S1P3 receptor. Q99500. CHO S1P3 NFAT-BLA reporter, FRET fluorescence, antagonist mode. inhibition, % at 4.98 µM. actives 0.27% (n = 170,000);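 active = inhibition above the plate cutoff, the mean inhibition of test wells on that plate plus 3 SD, cut at about 28% in these data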;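 also: cells challenged with S1P at its EC80 of 0.8 µM; blue over green emission ratio from cleaved BLA substrate after 4 h stimulation; 0% = S1P-stimulated wells and 100% = unstimulated DMSO-only wells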
Target sequence (Q99500 whole entry, looked up): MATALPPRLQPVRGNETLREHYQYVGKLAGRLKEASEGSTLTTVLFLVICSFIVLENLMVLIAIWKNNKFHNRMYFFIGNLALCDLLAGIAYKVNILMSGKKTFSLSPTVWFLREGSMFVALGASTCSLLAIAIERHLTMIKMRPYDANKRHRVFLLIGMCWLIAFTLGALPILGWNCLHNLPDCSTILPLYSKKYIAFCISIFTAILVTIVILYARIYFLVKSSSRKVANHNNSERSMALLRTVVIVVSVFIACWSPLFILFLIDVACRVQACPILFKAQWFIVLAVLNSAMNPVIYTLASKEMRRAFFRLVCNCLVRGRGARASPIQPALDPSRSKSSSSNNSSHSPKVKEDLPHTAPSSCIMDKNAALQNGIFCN
TNAP inh no acc – TNAP (human) inhibition, acceptor-free conditions; purified TNAP, CDP-star luminescence, 30 min; P05186; actives 0.26% (n = 200,000); inhibition, % at 20 µM;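 active = tissue-nonspecific alkaline phosphatase inhibition above about 50% at 20 µM in the single-dose screen, limit read from the data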;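 also: 0% = DMSO negative control and 100% = EDTA positive control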
S1P4 antagonist – human S1P4 receptor antagonism. actives 0.26% (n = 220,000). S1P4-expressing cells, antagonist mode, reporter read-out. inhibition, % at 4.98 µM. O95977; in the data active = inhibition above about 29%;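 also: 0% = wells stimulated with agonist and 100% = vehicle wells without agonist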
S1P4 agonist cf – human S1P4 agonism, confirmation. activation, % at 4.98 µM. shares compounds with S1P4 agonist. actives 7% (n = 740). S1P4 agonist cell-based reporter assay; in the data active = activation above about 12%;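 also: 0% = vehicle and 100% = full reference agonist response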
S1P1 agonist – counter-screen for S1P4 agonists: agonists of human S1P1. actives 4% (n = 740). shares compounds with S1P4 agonist. AID 1563. activation, % at 4.98 µM. S1P1 agonist cell-based assay, activation; in the data active = activation above about 21%;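 also: 0% = vehicle wells and 100% = reference agonist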
* marks the source's active call; other numbers are inactive results; nt = no result given. Hits are enriched below; roughly 1.1% of the tested compounds scored in any of these assays.

SMILES	S1P4 agonist	TNAP inh hi DEA	TNAP act hi DEA	S1P3 antagonist	TNAP inh no acc	S1P4 antagonist	S1P4 agonist cf	S1P1 agonist
COc1ccc(CCN=Cc2ccccc2O)cc1OC	1	nt	nt	1	nt	-8	nt	nt
COCCSc1ccccc1C(=O)N1CCN(Cc2ccccc2)CC1	13*	-7	1.1	-9	-7	-10	-2	-7
O=C(COC(=O)C1(c2ccc(Cl)cc2)CCCC1)Nc1ncc(C(F)(F)F)cc1Cl	29*	-2	1	4	-5	-1	-1	0
Cc1ccccc1NS(=O)(=O)c1cc(OCC(N)=O)c(C)cc1Cl	15*	-5	1	13	-5	1	-2	-4
Cc1ccc(N=c2oc3cc(O)ccc3cc2C(N)=O)cc1	35*	10	0.9	29	4	-55	4	2
CCN(C(=S)Nc1ccc(C(C)=O)cc1)C1CCCCC1	42*	-2	1	-4	0	-21	-2	-5
CCOC(=O)CSc1ccc(-c2nc3ccccc3[nH]2)cn1	19*	3	1	nt	-6	-3	-1	-5
Nc1ccc(Cl)c(S(=O)(=O)Nc2ccc(Cl)cc2)c1	-1	nt	nt	-2	nt	5	nt	nt
Oc1[nH]c2ccccc2c1N=NC(=S)N1CCOCC1	-2	nt	nt	8	nt	24	nt	nt
N#Cc1ccc(/C=C\c2nccc3c2[nH]c2ccccc23)cc1	13*	-2	1	13	-7	15	8	10
CCOC(=O)CSc1ccc(-c2nc3cc(C)c(C)cc3[nH]2)cn1	-2	-5	1	nt	9	-19	nt	nt
CCN(CC)C(=O)Cn1cc(C(=O)C(=O)NCc2ccco2)c2ccccc21	13*	-6	1.1	-17	8	1	-1	4
C=CCNC(=S)NNC(=O)c1cc(C)nc2ccccc12	1	-6	1.1	4	-179	-4	nt	nt
Cc1ccc(NC(=O)c2oc3ccc(S(=O)(=O)N4CCC5(CC4)OCCO5)cc3c2C)cc1C	49*	-1	1	1	-6	3	-2	-5
CCc1c(C(=O)Nc2ccc(OC)cc2)[nH]c(C)c1C(C)=O	3	-2	1	3	1	-17	nt	nt
CNC(=O)c1[nH]cnc1C(=O)N[C@@H](Cc1ccccc1)C(=O)OCc1ccccc1	23*	-2	1	-35	-12	-26	56*	38*
CCOC(=O)CSc1nc(=O)n2ccccc2n1	0	1	1	-20	-6	-9	nt	nt
O=S(=O)(c1ccc(Cl)cc1)N1CCN(c2nc(-c3cccs3)nc3ccccc23)CC1	15*	0	1	-15	-3	-5	-2	6
Cc1ccccc1-n1c(=O)c(C#N)cc2c(=O)n3ccccc3nc21	44*	-8	1.1	nt	-20	-39	27*	46*
CN1C(=O)OC2(C)CCc3ccccc3C12C (configuration not stated)	22*	-6	1.1	22	-11	-16	-1	-2
Cc1ccc(NC(=O)c2ccc(N/N=C/c3cccc(O)c3)c([N+](=O)[O-])c2)cc1	14*	17	0.8	nt	20	-9	-2	-5
Cc1nn(C)c(C)c1N1C(=O)c2cccc3c(N)ccc(c23)C1=O	1	8	0.9	1	-18	18	nt	nt
Cc1cc(NC(=O)CCC(=O)N(CC(=O)NC2CCCC2)Cc2cccs2)no1	33*	1	1	-18	-4	-6	-2	-3
COc1ccc(NC(=O)COC(=O)Cc2c(F)cccc2Cl)cc1	2	-1	1	-14	-10	-23	nt	nt
Cc1cc(C)n(-c2ccc(C(=O)Nc3sccc3C(N)=O)cc2)n1	12*	-10	1.1	18	-12	-25	21*	-7
SMILES	S1P4 agonist	TNAP inh hi DEA	TNAP act hi DEA	S1P3 antagonist	TNAP inh no acc	S1P4 antagonist	S1P4 agonist cf	S1P1 agonist
CC(C)(C)c1ccc(N/N=C(\C#N)S(=O)(=O)C(C)(C)C)cc1	29*	-2	1	-3	-3	-34	-2	-3
Nc1nc(NCC2CCCO2)nc(Nc2ccc(F)cc2)c1[N+](=O)[O-] (configuration not stated)	25*	0	1	6	2	-10	-3	-1
C=CCc1ccc(OCCOc2cccc3ccc(C)nc23)c(OC)c1	-1	-4	1	nt	-9	-16	nt	nt
Cc1ccc2nc3c(cc(C(=O)NCC4CCCO4)c(=N)n3CCCOC(C)C)c(=O)n2c1 (configuration not stated)	7	0	1	-21	-6	-21	nt	nt
O=[N+]([O-])c1ccc(COc2ccc(-c3[nH]ncc3-c3ccc(Cl)cc3)c(O)c2)cc1	114*	9	0.9	-3	-61	-3	-2	-1
Cc1c(C)c2cc(Cl)c(O)c(CN3CCCC(C)C3)c2oc1=O (configuration not stated)	2	-8	1.1	nt	-17	-18	nt	nt
Cn1c(SCC(=O)O)nnc1-c1ccc2ncccc2c1	117*	nt	nt	4	nt	-7	0	-6
C=CCn1c(=N)c(C#N)cc2c(=O)n3ccccc3nc21	0	3	1	nt	-6	-25	nt	nt
Cc1cccc(/C=N/N(CCO)C2=NS(=O)(=O)c3ccccc32)c1	-2	0	1	-2	-5	-20	nt	nt
Cc1nn(Cc2nnc(SCC(=O)Nc3cccc(C(F)(F)F)c3)n2C)c(C)c1[N+](=O)[O-]	56*	nt	nt	-6	nt	13	-2	-5
O=C(CC(SCc1ccco1)c1ccc(O)cc1)c1cccs1 (configuration not stated)	-1	27	0.7	-2	46	21	nt	nt
Cc1cccc(C)c1N(Cc1ccccc1F)S(C)(=O)=O	33*	-3	1	3	-10	5	-2	-2
COc1ccc(Cl)cc1N(CC(=O)NCC(C)C)S(=O)(=O)c1ccc(C)c([N+](=O)[O-])c1	25*	-1	1	4	-49	-11	-2	-5
CC(C)CC1NC(=O)N(CC(=O)NC2CCCc3ccccc32)C1=O (configuration not stated)	1	3	1	-6	-11	-12	nt	nt
CCCCn1c(SCC(N)=O)nc2ccc(N3CCOCC3)cc2c1=O	-3	5	0.9	nt	-4	1	nt	nt
CCOCC(=O)Nc1ccc([N+](=O)[O-])cc1C	3	0	1	-8	-4	-2	nt	nt
O=C1c2cccc3cccc(c23)C(=O)N1c1nccs1	3	-2	1	14	-8	5	nt	nt
CC(C)(C)c1ccc(OCC(=O)Nc2ccc3c4c(cccc24)C(=O)NC3=O)cc1	19*	-1	1	-7	-23	-11	1	-4
O=C(c1ccc(NS(=O)(=O)c2cccc3cccnc23)cc1)N1CCOCC1	0	nt	nt	3	nt	-4	nt	nt
CCCCn1c(SCC(=O)Nc2cccc(OC)c2)nc2ccc(N3CCOCC3)cc2c1=O	14*	-3	1	nt	-13	-13	-2	-1
